Source: ChEMBL document CHEMBL1671856, “Chemical target validation studies of aminopeptidase in malaria parasites using alpha-aminoalkylphosphonate and phosphonopeptide inhibitors” (Antimicrob Agents Chemother, 2008)

Experiments:
Plasmodium falciparum [1] = experiment: Antimalarial activity against Plasmodium falciparum 3D7 infected in O-positive human erythrocytes after 72 hrs; assay type: functional, organism-based; conditions: 3D7, 72 h
How it was run: (§1)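 Asynchronous asexual blood-stage P. falciparum 3D7 were cultured in O+ erythrocytes and exposed to compounds for 72 h. Growth was read by the spectrophotometric parasite lactate dehydrogenase absorbance assay. IC50 values were determined graphically from dose-response curves.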

[2] = biological target: T1, Leucine aminopeptidase (Plasmodium falciparum 3D7) (UniProt Q8IL11); experiment: Inhibition of leucyl aminopeptidase activity in Plasmodium falciparum 3D7 at 10 uM using Leu-AMC as a substrate by spectrophotometer
T1 sequence (whole entry): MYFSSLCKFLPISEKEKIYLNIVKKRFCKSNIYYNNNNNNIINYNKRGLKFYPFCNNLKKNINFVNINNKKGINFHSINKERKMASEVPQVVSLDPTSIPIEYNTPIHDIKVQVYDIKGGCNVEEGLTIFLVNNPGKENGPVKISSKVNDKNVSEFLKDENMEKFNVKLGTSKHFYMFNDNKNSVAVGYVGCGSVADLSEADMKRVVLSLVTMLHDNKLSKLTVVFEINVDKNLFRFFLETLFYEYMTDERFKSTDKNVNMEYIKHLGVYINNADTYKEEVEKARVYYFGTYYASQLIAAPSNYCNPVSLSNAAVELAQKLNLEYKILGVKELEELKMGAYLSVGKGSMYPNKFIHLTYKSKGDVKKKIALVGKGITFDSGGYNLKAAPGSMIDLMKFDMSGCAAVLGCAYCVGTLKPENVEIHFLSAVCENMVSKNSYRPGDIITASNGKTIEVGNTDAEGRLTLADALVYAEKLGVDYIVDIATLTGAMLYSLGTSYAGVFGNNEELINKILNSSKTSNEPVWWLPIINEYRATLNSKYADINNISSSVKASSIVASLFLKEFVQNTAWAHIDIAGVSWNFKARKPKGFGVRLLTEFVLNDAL
How it was run: (§2)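 Cytosolic extract came from free parasites released from infected erythrocytes, then three freeze-thaw cycles and centrifugation at 12,000 x g, 4°C, 20 min. Extract (25 µg/ml final) was preincubated with 0.1 or 10 µM inhibitor in 50 mM Tris-Cl pH 8.0, with or without 1 mM CoCl2, for 15 min at 37°C. Leu-AMC or Ala-AMC (10 µM final) was added. AMC release was read over 30 min (ex 370/em 440 nm).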

[3] = biological target: T1, Leucine aminopeptidase (Plasmodium falciparum 3D7); experiment: Inhibition of leucyl aminopeptidase activity in Plasmodium falciparum 3D7 at 0.1 uM using Leu-AMC as a substrate by spectrophotometer; how it was run: as §2
Plasmodium falciparum [4] = experiment: Inhibition of alanyl aminopeptidase activity in Plasmodium falciparum 3D7 at 10 uM using Ala-AMC as a substrate by spectrophotometer; how it was run: as §2
Plasmodium falciparum [5] = experiment: Inhibition of alanyl aminopeptidase activity in Plasmodium falciparum 3D7 at 0.1 uM using Ala-AMC as a substrate by spectrophotometer; how it was run: as §2
[6] = biological target: T1, Leucine aminopeptidase (Plasmodium falciparum 3D7); experiment: Inhibition of leucyl aminopeptidase activity in Plasmodium falciparum 3D7 at 10 uM using Leu-AMC as a substrate by spectrophotometer in presence of 1 mM CoCl2
[7] = biological target: T1, Leucine aminopeptidase (Plasmodium falciparum 3D7); experiment: Inhibition of leucyl aminopeptidase activity in Plasmodium falciparum 3D7 at 0.1 uM using Leu-AMC as a substrate by spectrophotometer in presence of 1 mM CoCl2
Plasmodium falciparum [8] = experiment: Antimalarial activity against Plasmodium falciparum 3D7 infected in O-positive human erythrocytes assessed as growth inhibition by LDH assay; assay type: functional; how it was run: as §1
[9] = Inhibition of porcine kidney leucyl aminopeptidase; set-up: species or system Sus scrofa
Aminopeptidase N = biological target: T2, Aminopeptidase N (Sus scrofa, UniProt P15145); experiment: Inhibition of pig kidney microsomal aminopeptidase N
T2 sequence (P15145 whole entry): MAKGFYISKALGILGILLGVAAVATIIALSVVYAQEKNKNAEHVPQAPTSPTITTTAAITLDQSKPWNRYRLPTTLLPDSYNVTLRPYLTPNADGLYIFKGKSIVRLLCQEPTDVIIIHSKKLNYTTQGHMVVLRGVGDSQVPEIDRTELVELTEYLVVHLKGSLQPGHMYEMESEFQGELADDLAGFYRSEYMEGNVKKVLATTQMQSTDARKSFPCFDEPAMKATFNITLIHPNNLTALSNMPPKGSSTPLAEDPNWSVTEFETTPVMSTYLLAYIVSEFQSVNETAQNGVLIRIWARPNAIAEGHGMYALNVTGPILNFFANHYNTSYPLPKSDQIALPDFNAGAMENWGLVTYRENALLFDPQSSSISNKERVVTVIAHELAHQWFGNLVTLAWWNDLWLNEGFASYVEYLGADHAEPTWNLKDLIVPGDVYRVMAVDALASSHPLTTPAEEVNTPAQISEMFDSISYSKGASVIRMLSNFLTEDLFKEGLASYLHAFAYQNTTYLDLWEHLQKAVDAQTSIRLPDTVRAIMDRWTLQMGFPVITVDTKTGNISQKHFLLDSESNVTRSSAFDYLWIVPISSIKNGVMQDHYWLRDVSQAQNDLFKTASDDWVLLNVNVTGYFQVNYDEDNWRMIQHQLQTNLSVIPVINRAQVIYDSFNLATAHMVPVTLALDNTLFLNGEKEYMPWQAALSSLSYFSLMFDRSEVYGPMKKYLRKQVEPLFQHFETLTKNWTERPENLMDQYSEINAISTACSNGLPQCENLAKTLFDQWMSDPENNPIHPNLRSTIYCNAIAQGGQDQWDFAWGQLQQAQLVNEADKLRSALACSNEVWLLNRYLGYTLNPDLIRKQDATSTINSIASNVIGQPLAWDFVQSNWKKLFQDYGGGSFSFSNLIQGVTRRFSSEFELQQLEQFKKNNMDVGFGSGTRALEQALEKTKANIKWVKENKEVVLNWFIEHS

SMILES	IC50 (Plasmodium falciparum [1])	inhibition [2]	inhibition (INH) (Plasmodium falciparum [8])	further results
CC(CCNC(=O)C(N)Cc1ccccc1)P(=O)(O)O (configuration not stated)	135 µM	4%		inhibition [3]: 0%; inhibition at 10 µM (Plasmodium falciparum [4]): 0%; inhibition at 0.1 µM (Plasmodium falciparum [5]): 0%; inhibition [6]: 0%; inhibition [7]: 1%
NC(c1ccc2ccccc2c1)C(O)P(=O)(O)O (configuration not stated)	> 128 µM	17%	11%	
CCC(CC)[C@H](N)P(=O)(O)O	> 256 µM	10%	15%	
CC(C)C[C@H](N)[C@@H](N)P(=O)(O)O	> 256 µM	6%	14%	
Cl.NC(Cc1ccccc1)C(=O)NCCC(O)P(=O)(O)O (configuration not stated)	> 256 µM	9%	10%	
CC(C)C(NC(=O)C(N)Cc1ccccc1)P(=O)(O)O (configuration not stated)	> 256 µM	12%	7%	
N[C@H](C1CCCCC1)P(=O)(O)O	> 256 µM	8%	7%	Ki [9]: 6.96 µM; Ki (Aminopeptidase N): > 2000 µM
CCC(C)C(N)C(O)P(=O)(O)O (configuration not stated)	> 256 µM	5%	1%	
CCC(CC)[C@@H](N)P(=O)(O)O	> 256 µM	6%	0%	
NC(c1ccccc1)C(O)P(=O)(O)O (configuration not stated)	> 256 µM	5%	0%	
CC(C)C[C@@H](N)P(=O)(O)O	> 256 µM	2%	1%	Ki (Aminopeptidase N): 53 µM
NC(CCc1ccccc1)P(=O)(O)Oc1ccccc1 (racemic)	25 µM	90%		inhibition [3]: 8%; inhibition at 10 µM (Plasmodium falciparum [4]): 92%; inhibition at 0.1 µM (Plasmodium falciparum [5]): 12%; inhibition [6]: 73%; inhibition [7]: 19%
COc1ccc(C(N)P(=O)(O)O)cc1O (racemic)	65 µM	39%		inhibition [3]: 5%; inhibition at 10 µM (Plasmodium falciparum [4]): 43%; inhibition at 0.1 µM (Plasmodium falciparum [5]): 0%; inhibition [6]: 71%; inhibition [7]: 46%
COc1ccc(C(N)P(=O)(O)O)cc1OC (racemic)	53 µM	71%		inhibition [3]: 6%; inhibition at 10 µM (Plasmodium falciparum [4]): 76%; inhibition at 0.1 µM (Plasmodium falciparum [5]): 0%; inhibition [6]: 70%; inhibition [7]: 20%
COc1ccc(C(N)P(=O)(O)O)cc1 (racemic)	57 µM	43%		inhibition [3]: 2%; inhibition at 10 µM (Plasmodium falciparum [4]): 52%; inhibition at 0.1 µM (Plasmodium falciparum [5]): 2%; inhibition [6]: 73%; inhibition [7]: 38%
NC(c1cccc(O)c1)P(=O)(O)O (racemic)	> 256 µM	6%	34%	
NC(CC1CCCC1)P(=O)(O)O (racemic)	> 256 µM	37%	17%	
NC(c1ccc(O)cc1)P(=O)(O)O (racemic)	> 256 µM	8%	14%	

SMILES	IC50 (Plasmodium falciparum [1])	inhibition [2]	inhibition (INH) (Plasmodium falciparum [8])	further results
NC(C1CCC1)P(=O)(O)O (racemic)	> 256 µM	6%	8%	
NC(c1ccc(O)c(O)c1)P(=O)(O)O (racemic)	> 256 µM	7%	5%	
NC(Cc1ccc(O)cc1)P(=O)(O)O (racemic)	> 256 µM	8%	1%	
NC(C1CC1)P(=O)(O)O (racemic)	> 256 µM	6%	0%	
CCC(C)C(N)P(=O)(O)O (stereo in doubt; D28) [listing 1 of 2 here]	> 256 µM		22%	
CCC(C)C(N)P(=O)(O)O (stereo in doubt; D28) [listing 2 of 2 here]		9%		
CCC(C)C(N)P(=O)(O)O (stereo in doubt; D29) [listing 1 of 2 here]			0%	
CCC(C)C(N)P(=O)(O)O (stereo in doubt; D29) [listing 2 of 2 here]		9%		
CCCC(C)C(N)P(=O)(O)O (stereo in doubt; D30) [listing 1 of 2 here]	> 256 µM		14%	
CCCC(C)C(N)P(=O)(O)O (stereo in doubt; D30) [listing 2 of 2 here]		11%		
CCCC(C)C(N)P(=O)(O)O (stereo in doubt; D31) [listing 1 of 2 here]			2%	
CCCC(C)C(N)P(=O)(O)O (stereo in doubt; D31) [listing 2 of 2 here]		3%		
CCCCC(CC)C(N)P(=O)(O)O (stereo in doubt; D32) [listing 1 of 2 here]			0%	
CCCCC(CC)C(N)P(=O)(O)O (stereo in doubt; D32) [listing 2 of 2 here]		1%		
CCCCC(CC)C(N)P(=O)(O)O (stereo in doubt; D33) [listing 1 of 2 here]	> 256 µM		17%	
CCCCC(CC)C(N)P(=O)(O)O (stereo in doubt; D33) [listing 2 of 2 here]		11%		
CC(C)C[C@H](N)P(=O)(O)O [LEUCINE PHOSPHONIC ACID]	> 128 µM	15%	30%	inhibition [3]: 0%; inhibition at 10 µM (Plasmodium falciparum [4]): 24%; inhibition at 0.1 µM (Plasmodium falciparum [5]): 0%; inhibition [6]: 52%; inhibition [7]: 9%
